An excerpt weighted towards active compounds, which were near 1.8% of everything screened.
Jurkat NFkB inh: inhibitors of induced NF-kB luciferase reporter, primary screen, TCR NF-kB activation inhibitor project, cell-based, luminescence, uHTS; Jurkat, PMA/ionomycin-induced NF-kB luciferase reporter; inhibition, % at 4 µM; 330,000 tested, 0.53% active; AID 435003, 2010; in the data active means inhibition above about 50%
697 NFkB inh: inhibitors of PMA/ionomycin-induced NF-kB reporter, 697 cells, primary screen, B-cell NF-kB inhibitor project, cell-based, luminescence, uHTS. 697 B-cell NF-kB luciferase reporter, 16 h. 330,000 tested, 0.33% active. inhibition, % at 4 µM. AID 435022, 2010; in the data active means inhibition above about 35%
Gli-Sufu block: Gli-Sufu pathway antagonists, primary screen, luciferase luminescence, Sufu-KO-LIGHT cells, uHTS | Sufu-KO-LIGHT fibroblasts, Gli luciferase reporter luminescence | inhibition, % at 5 µM | 340,000 tested, 0.74% active | AID 588413, 2011;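 active means inhibition above about 55%, limit read from the data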;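 further: 0% = DMSO-treated cells and 100% = wells with medium but no cells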
GalR3 antag: GalR3 antagonists in HEK293 cells, primary screen, cell-based, fluorescence readout. HEK293 GalR3-CNG cAMP membrane potential fluorescence; galR3 body fused to GalR1 C-terminus. inhibition, % at 3 µM. 360,000 tested, 0.44% active. AID 651719, 2012;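 active means inhibition above the screen-wide average plus 3 SD, cut at about 13% in these data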;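 further: forskolin and galanin both at EC90 stimulate the cells; cAMP rise reported by CNG channel membrane potential dye signal; 0% = forskolin plus galanin with DMSO and 100% = forskolin alone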
Target sequence (O60755 1-299 limits assumed): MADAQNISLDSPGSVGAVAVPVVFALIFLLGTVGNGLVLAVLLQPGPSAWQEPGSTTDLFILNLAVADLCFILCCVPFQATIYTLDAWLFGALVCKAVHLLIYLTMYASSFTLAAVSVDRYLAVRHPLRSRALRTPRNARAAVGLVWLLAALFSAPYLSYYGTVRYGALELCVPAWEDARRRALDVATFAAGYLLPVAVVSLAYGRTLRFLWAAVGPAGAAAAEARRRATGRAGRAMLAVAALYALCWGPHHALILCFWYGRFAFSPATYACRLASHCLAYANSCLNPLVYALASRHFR
NR2E3 ag-1: NR2E3 agonists in two-hybrid cells, primary screen, cell-based, luminescence, CHO-S, Gal4-NCOR/VP16-NR2E3; Photoreceptor-specific nuclear receptor (Homo sapiens), Q9Y5X4; luciferase; inhibition of corepressor binding, % at 3.98 µM; 360,000 tested, 0.35% active;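 active means inhibition above the mean of all tested compounds plus 3 SD, cut at about 70% in these data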;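 further: 0% = DMSO with NR2E3 transfected cells and 100% = cells lacking NR2E3 construct; higher means lower luciferase signal from less NR2E3 corepressor binding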
NR2E3 ag-2: inhibitors of NR2E3-RetCOR corepressor binding, primary screen, NR2E3 agonist project, biochemical, TR-FRET, GST-NR2E3, biotin-RetCOR. 1536-well. inhibition of corepressor binding, % at 4.78 µM. 320,000 tested, 0.12% active;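 active means percent inhibition above the cutoff of mean plus 3 SD of all tested compounds, set per screening campaign, cut at about 20% in these data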;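 further: 0% = DMSO wells and 100% = biotin wells as full block of FRET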
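Format: 1536-well format; test system: GST-NR2E3 and biotin-RetCOR proteins; read-out basis: percent inhibition of TR-FRET ratio; timing: 5 h incubation at 4 °C; detection: time-resolved FRET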
Jurkat NFkB conf: PMA/ionomycin-induced NF-kB reporter inhibitors, Jurkat retest, confirmation, T-cell NF-kB inhibitor project, cell-based, luminescence, single concentration. shares compounds with Jurkat NFkB inh. Jurkat NF-kB luciferase, 16 h. inhibition, % at 4 µM. 2,700 tested, 27% active;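 active means inhibition reaching about 45% at 4 µM in either replicate, limit read from the data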;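 further: plate controls were PMA/ionomycin stimulated DMSO wells for no effect and unstimulated DMSO wells for full effect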
* marks the source's active call; other numbers are inactive results.

COc1ccc(C(=O)Nc2ccc3[nH]c(-c4cccc(OC)c4)cc(=O)c3c2)cc1 was read as Jurkat NFkB inh 85.4*, 697 NFkB inh -18.7, Gli-Sufu block -8.8, GalR3 antag -4.2, NR2E3 ag-1 2.3, NR2E3 ag-2 3.3 and Jurkat NFkB conf 49.2*.
Screening CC(=O)Nc1ccc(-c2cc3ccccc3o2)cc1 returned Jurkat NFkB inh -159.5, 697 NFkB inh -149.7, Gli-Sufu block -87.3, GalR3 antag -4.8, NR2E3 ag-1 -89.0, NR2E3 ag-2 -4.0 and Jurkat NFkB conf -80.8.
`CCCN(CCC)C1=CC(=[N+]2CCCC2)CC(C)(C)C1` gave Jurkat NFkB inh 68.9*, 697 NFkB inh 3.9, Gli-Sufu block 82.4*, GalR3 antag 24.2*, NR2E3 ag-1 7.5, NR2E3 ag-2 -3.6 and Jurkat NFkB conf 40.2.
COc1cc2sc3ccc(-c4ccc(N(C)C)nc4)cc3c(=O)c2cc1OC was read as Jurkat NFkB inh -159.4, 697 NFkB inh -161.5, GalR3 antag -4.4, NR2E3 ag-2 4.4 and Jurkat NFkB conf -78.9.
`COc1ccc(C2CC(=O)C(c3ccc(Br)cc3)=CN2Cc2ccccc2)cc1` (configuration not stated) gave GalR3 antag -8.5.
Screening CN(Cc1ccccc1)C(=O)CN1C(=O)c2ccccc2S1(=O)=O returned Jurkat NFkB inh 7.4, 697 NFkB inh 9.8, Gli-Sufu block 9.7, GalR3 antag -9.6, NR2E3 ag-1 -13.1 and NR2E3 ag-2 -0.3.
For COc1ccc(S(=O)(=O)N2c3cc(C)ccc3OCC2C(C)(C)C)cc1 (configuration not stated) the results were Jurkat NFkB inh 51.1*, 697 NFkB inh -50.4, Gli-Sufu block 8.8, GalR3 antag -3.9, NR2E3 ag-1 -66.1, NR2E3 ag-2 2.1 and Jurkat NFkB conf 16.7.
For CC(C)[C@H](NC(=O)CC1CCCC1)C(=O)N1CCC[C@H]1C(=O)NCCc1ccccc1Cl the results were GalR3 antag -8.1.
`O=C(c1ccccc1)n1ccc(-c2cnc(-c3ccccc3)s2)n1` gave Jurkat NFkB inh -180.4, 697 NFkB inh -192.5, Gli-Sufu block -3.0, GalR3 antag 1.1, NR2E3 ag-1 -129.8, NR2E3 ag-2 2.4 and Jurkat NFkB conf -72.8.
Cc1ccc(S(=O)(=O)NCC(=O)OCC(=O)c2ccc(Cl)s2)cc1 was read as Jurkat NFkB inh -1.0, 697 NFkB inh 3.5, Gli-Sufu block -4.8, GalR3 antag -1.3, NR2E3 ag-1 -17.4 and NR2E3 ag-2 -0.5.
CCc1ccc(/C=N/NC(=O)c2cc(C3CC3)nc3ccc(Br)cc23)s1 was read as Jurkat NFkB inh 56.4*, 697 NFkB inh -42.2, Gli-Sufu block -6.4, GalR3 antag -0.3, NR2E3 ag-1 -19.2, NR2E3 ag-2 2.8 and Jurkat NFkB conf 21.1.
`CCn1c(C)cc(C(=O)CN2C(=O)c3ccccc3S2(=O)=O)c1C` gave Jurkat NFkB inh 69.4*, 697 NFkB inh 19.6, Gli-Sufu block 63.8*, GalR3 antag -8.9, NR2E3 ag-1 35.5, NR2E3 ag-2 0.8 and Jurkat NFkB conf 38.7.
Cc1ccc(O)c(NC(=O)c2cc(-c3ccccc3)on2)c1 was read as Jurkat NFkB inh 86.1*, 697 NFkB inh -24.6, Gli-Sufu block 13.7, GalR3 antag -10.9, NR2E3 ag-1 -34.4, NR2E3 ag-2 4.0 and Jurkat NFkB conf 38.1.
Screening CCOc1ccc(N/C(N)=N/c2nc(CSc3nnc(C)s3)cc(=O)[nH]2)cc1 returned Jurkat NFkB inh 74.0*, 697 NFkB inh 0.6, Gli-Sufu block 41.0, GalR3 antag -2.4, NR2E3 ag-1 -23.1, NR2E3 ag-2 3.4 and Jurkat NFkB conf 50.2*.
CCC(C)(C)NC(=S)Nc1ccc(-c2nc3ccc(C)cc3s2)cc1 was read as Jurkat NFkB inh -174.9, 697 NFkB inh -157.1, Gli-Sufu block -97.3, GalR3 antag -4.3, NR2E3 ag-1 -139.4, NR2E3 ag-2 3.2 and Jurkat NFkB conf -127.6.
`COc1ccccc1N1CCN(C(=O)c2oc3ccc(Br)cc3c2C)CC1` gave Jurkat NFkB inh 65.5*, 697 NFkB inh -25.0, Gli-Sufu block -4.0, GalR3 antag -4.1, NR2E3 ag-1 -36.8, NR2E3 ag-2 0.3 and Jurkat NFkB conf 6.3.
CNc1ncn(-c2c(C)cccc2C)c(=O)n1 was read as GalR3 antag -5.3.
For O=C(CN1CCOCC1)Nc1nc2cc([N+](=O)[O-])ccc2s1 the results were Jurkat NFkB inh 0.4, 697 NFkB inh -16.7, Gli-Sufu block -9.7, GalR3 antag -5.8, NR2E3 ag-1 -38.8 and NR2E3 ag-2 0.6.
`Cc1ccc(/C=N/NC(=O)c2c(C)nc3ccc(Br)cn23)cc1` gave Jurkat NFkB inh 50.5*, 697 NFkB inh 9.7, Gli-Sufu block 45.1, GalR3 antag -11.7, NR2E3 ag-1 -20.3, NR2E3 ag-2 -1.1 and Jurkat NFkB conf 52.7*.
`Cc1cc(NS(=O)(=O)c2ccc(NC(=O)c3ccc(Cl)cc3[N+](=O)[O-])cc2)no1` gave Jurkat NFkB inh 10.7, 697 NFkB inh 9.5, Gli-Sufu block -2.0, GalR3 antag -2.8, NR2E3 ag-1 -64.3 and NR2E3 ag-2 1.9.
`CC(C)(C)c1ccc(C(=O)Nc2ccc(Cl)cc2)cc1` gave Jurkat NFkB inh -161.4, 697 NFkB inh -188.0, Gli-Sufu block -72.3, GalR3 antag -1.4, NR2E3 ag-1 -82.0, NR2E3 ag-2 4.2 and Jurkat NFkB conf -115.7.
Screening Cc1cccc2c(C(=O)N3CCN(c4ccccc4)CC3)cc(-c3ccncc3)nc12 returned Jurkat NFkB inh 60.1*, 697 NFkB inh 7.7, Gli-Sufu block 19.8, GalR3 antag -3.2, NR2E3 ag-1 -18.6, NR2E3 ag-2 4.9 and Jurkat NFkB conf -3.0.
Screening C[C@H]1[C@H](c2ccccc2)Oc2cccc(NCCc3ccccc3)c2S(=O)(=O)N1Cc1ccc(F)cc1 returned GalR3 antag 0.9.
For Cc1ccc(S(=O)(=O)N(C)C)cc1NC(=O)COC(=O)CN1C(=O)c2ccccc2C1=O the results were Jurkat NFkB inh 13.6, 697 NFkB inh 12.8, Gli-Sufu block -5.5, GalR3 antag -5.1, NR2E3 ag-1 -22.0 and NR2E3 ag-2 0.1.
Screening O=C(Nc1nc2ccc(S(=O)(=O)N3CCCC3)cc2s1)C1CCCCC1 returned Jurkat NFkB inh 62.3*, 697 NFkB inh -20.4, Gli-Sufu block 26.9, GalR3 antag -6.3, NR2E3 ag-1 -22.8, NR2E3 ag-2 -0.1 and Jurkat NFkB conf 58.2*.
